One data set relates to Human adenovirus 2. As to the kind of experiment: Antiviral activity against Human adenovirus 2 infected in human HEL cells assessed as inhibition of virus-induced cytopathic effect after 3 days by microscopic method. In kind it is functional, organism-based. To be noted: Human mastadenovirus C, 72 h. The procedure, abridged: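 HEL cells were infected with adenovirus 2 for 2 h. Residual virus was then removed and the cells were incubated with medium containing graded compound concentrations for 3 days at 37°C. Virus-induced cytopathogenicity was scored microscopically.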

A short description of data set [1]: Selectivity index, ratio of MCC for HEL cells to EC50 for Herpes simplex virus 1 KOS infected in HEL cells. Type of data set: toxicity, cell-based. To be noted: human, read-out: Selectivity Index. The procedure, abridged:
(§1)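 SI is MCC divided by EC50. […] MCC was measured in parallel on HEL cells seeded at 5 x 10^3 cells/well, as the lowest concentration causing microscopically visible alteration of cell morphology. The top concentration tested was 100 µM.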

Data set [2] concerns Human alphaherpesvirus 1. As to the kind of experiment: Antiviral activity against acyclovir-resistant TK-defecient Herpes simplex virus 1 KOS infected in human HEL cells assessed as inhibition of virus-induced cytopathic effect after 3 days by microscopic method. Type of data set: functional, organism-based. The settings on record: Human alphaherpesvirus 1, KOS, 72 h.
Data set [3] is described as follows: Selectivity index, ratio of MCC for HEL cells to EC50 for Herpes simplex virus 2 strain G infected in HEL cells. The settings on record: human, read-out: Selectivity Index. Type of data set: toxicity, cell-based. The procedure, abridged: as §1
Data set [4] in a line: Selectivity index, ratio of MCC for HEL cells to EC50 for Vaccinia virus infected in HEL cells. In kind it is toxicity, cell-based. To be noted: human, read-out: Selectivity Index. The procedure, abridged:
as §1

For data set [5], the system named is Human alphaherpesvirus 1. As to the kind of experiment: Antiviral activity against Herpes simplex virus 1 KOS infected in human HEL cells assessed as inhibition of virus-induced cytopathic effect after 3 days by microscopic method. Type of data set: functional, organism-based. The settings on record: Human alphaherpesvirus 1, KOS, 72 h.
A further data set has as its system Human alphaherpesvirus 2. As to the kind of experiment: Antiviral activity against Human herpesvirus 2 strain G infected in human HEL cells assessed as inhibition of virus-induced cytopathic effect after 3 days by microscopic method. To be noted: Human alphaherpesvirus 2, strain G, 72 h. Type of data set: functional, organism-based.
Another data set relates to Human coronavirus 229E. As to the kind of experiment: Antiviral activity against Human coronavirus 229E infected in HEL cells assessed as reduction in virus-induced pathogenicity after 3 days by microscopic method. In kind it is functional, organism-based. The settings on record: 72 h.
Data set [6] can be described thus: Selectivity index, ratio of MCC for HEL cells to EC50 for Human adenovirus 2 infected in HEL cells. Type of data set: toxicity, cell-based. To be noted: read-out: Selectivity Index. The procedure, abridged: as §1
Data set [7] in a line: Selectivity index, ratio of MCC for HEL cells to EC50 for Human coronavirus 229E infected in HEL cells. Type of data set: toxicity, cell-based. To be noted: read-out: Selectivity Index. The procedure, abridged:
as §1

The nature of data set [8]: Cytotoxicity against HEL cells assessed as alteration in cell morphology after 3 days by microscopic method. In kind it is cell-based. To be noted: human. The procedure, abridged:
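HEL cells were seeded at 5 x 10^3 cells/well and exposed to graded compound concentrations, up to 100 μM, in parallel with the antiviral assay. Cell morphology was examined by light microscopy. MCC is the minimum concentration causing a microscopically detectable alteration of normal cell morphology.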

A short description of data set [9]: Selectivity index, ratio of MCC for HEL cells to EC50 for acyclovir-resistant TK-defecient Herpes simplex virus 1 KOS infected in HEL cells. In kind it is toxicity, cell-based. To be noted: human, read-out: Selectivity Index. The procedure, abridged: as §1
Another data set deals with Vaccinia virus. As to the kind of experiment: Antiviral activity against Vaccinia virus infected in human HEL cells assessed as inhibition of virus-induced cytopathic effect after 3 days by microscopic method. Type of data set: functional, organism-based. The settings on record: Orthopoxvirus vaccinia, 72 h.

pEC50: −log10 of the molar value.

`CCOC(=O)C1(Cc2ccccc2)CN(c2ccccc2)Cc2nnn(Cc3ccc(Cl)c(Cl)c3)c21` (configuration not stated): the pEC50 with Human adenovirus 2, in the data set on Human alphaherpesvirus 1 [2], with Human alphaherpesvirus 1 [5], in the data set on Human alphaherpesvirus 2, in the data set with Human coronavirus 229E and in the data set on Vaccinia virus was less than 4.00 in each case. Moreover, the selectivity ratio in data set [1], in data set [3], in data set [4], in data set [6], in data set [7] and in data set [9] was greater than 8 throughout. Moreover, in data set [8], the MCC at 72 h is greater than 100 µM.
For the molecule `CCOC(=O)C1(Cc2ccccc2)CN(c2ccccc2)Cc2nnn(Cc3cccc(Cl)c3)c21` (configuration not stated), the pEC50 with Human adenovirus 2, with Human alphaherpesvirus 1 [2], with Human alphaherpesvirus 1 [5], with Human alphaherpesvirus 2, with Human coronavirus 229E and in the data set with Vaccinia virus was less than 4.00 throughout. Also, the selectivity ratio in data set [1], in [3], in [4], in data set [6], in [7] and in data set [9] was greater than 8 in each case. Moreover, the MCC at 72 h in data set [8] was greater than 100 µM.
`CCCCCCn1nnc2c1CCN(c1ccc(C(F)(F)F)cc1)C2`: the pEC50 with Human adenovirus 2, with Human alphaherpesvirus 1 [2], in the data set with Human alphaherpesvirus 1 [5], in the data set on Human alphaherpesvirus 2, with Human coronavirus 229E and with Vaccinia virus was less than 4.00 in each case. Also, the selectivity ratio in [1], in [3], in [4], in [6], in [7] and in [9] was greater than 8 throughout. Moreover, the MCC at 72 h in [8] is greater than 100 µM.
Take `CCOC(=O)C1(Cc2ccccc2)CN(c2ccccc2)Cc2nnn(Cc3cccc(F)c3)c21` (configuration not stated): the negative-log EC50 (pEC50) in the data set with Human adenovirus 2, in the data set on Human alphaherpesvirus 1 [2], with Human alphaherpesvirus 1 [5], with Human alphaherpesvirus 2, in the data set with Human coronavirus 229E and in the data set on Vaccinia virus was less than 4.00 each time. Also, the selectivity ratio in data set [1], in data set [3], in data set [4], in data set [6], in data set [7] and in data set [9] was greater than 8 in each case. In data set [8], the MCC at 72 h was no less than 100 µM.
For the molecule `CCOC(=O)C1(Cc2ccccc2)CN(c2ccccc2)Cc2nnn(Cc3ccc(OC)cc3)c21` (configuration not stated), the pEC50 in the data set on Human adenovirus 2, in the data set on Human alphaherpesvirus 1 [2], with Human alphaherpesvirus 1 [5], in the data set on Human alphaherpesvirus 2, with Human coronavirus 229E and with Vaccinia virus was less than 4.00 in each case. Besides, the selectivity ratio in [1], in [3], in [4], in data set [6], in data set [7] and in [9] was greater than 8 each time. Further, the MCC at 72 h in data set [8] is greater than 100 µM.
Consider `CCOC(=O)C1(Cc2ccccc2)CN(c2ccccc2)Cc2nnn(Cc3ccccc3Cl)c21` (configuration not stated), for which the pEC50 in the data set with Human adenovirus 2, in the data set on Human alphaherpesvirus 1 [2], in the data set on Human alphaherpesvirus 1 [5], in the data set on Human alphaherpesvirus 2, in the data set with Human coronavirus 229E and in the data set with Vaccinia virus was less than 4.00 in each case. Also, the selectivity ratio in [1], in [3], in data set [4], in data set [6], in data set [7] and in data set [9] was greater than 8 throughout. For the same molecule, the MCC at 72 h in data set [8] is greater than 100 µM.
On to `CCOC(=O)C1(Cc2ccccc2)CN(c2ccccc2)Cc2nnn(Cc3ccc(Cl)cc3)c21` (configuration not stated), for which the pEC50 in the data set with Human adenovirus 2, with Human alphaherpesvirus 1 [2], in the data set with Human alphaherpesvirus 1 [5], in the data set on Human alphaherpesvirus 2, in the data set with Human coronavirus 229E and in the data set with Vaccinia virus was less than 4.00 in each case. Also, the selectivity ratio in data set [1], in data set [3], in [4], in data set [6], in data set [7] and in data set [9] was greater than 8 each time. The MCC at 72 h in [8] is greater than 100 µM.
As to `COc1ccccc1CCn1nnc2c1CCN(c1ccc(C(F)(F)F)cc1)C2`, the pEC50 with Human adenovirus 2, in the data set on Human alphaherpesvirus 1 [2], with Human alphaherpesvirus 1 [5], in the data set with Human alphaherpesvirus 2, in the data set with Human coronavirus 229E and with Vaccinia virus was less than 4.00 throughout. For the same molecule, the selectivity ratio in [1], in data set [3], in data set [4], in data set [6], in data set [7] and in [9] was greater than 8 each time. The MCC at 72 h in [8] is greater than 100 µM.
With `Fc1ccc(Cn2nnc3c2CCN(c2ccc(C(F)(F)F)cc2)C3)cc1`, the pEC50 with Human adenovirus 2, with Human alphaherpesvirus 1 [2], in the data set with Human alphaherpesvirus 1 [5], with Human alphaherpesvirus 2, in the data set on Human coronavirus 229E and with Vaccinia virus was less than 4.00 in each case. Besides, the selectivity ratio in [1], in data set [3], in [4], in data set [6], in data set [7] and in [9] was greater than 8 each time. In addition, the MCC at 72 h in data set [8] was found to be 100 µM.
Consider `CCCCCCn1nnc2c1CCN(c1ccc(F)cc1)C2`, for which the pEC50 in the data set with Human adenovirus 2, with Human alphaherpesvirus 1 [2], in the data set with Human alphaherpesvirus 1 [5], with Human alphaherpesvirus 2, in the data set with Human coronavirus 229E and in the data set with Vaccinia virus was less than 4.00 in each case. The selectivity ratio in [1], in data set [3], in [4], in data set [6], in [7] and in data set [9] was greater than 8 throughout. For the same molecule, the MCC at 72 h in data set [8] is greater than 100 µM.
As for `CCOC(=O)C1(Cc2ccccc2)CN(c2ccccc2)Cc2nnn(Cc3ccccc3)c21` (configuration not stated), the pEC50 in the data set with Human adenovirus 2, with Human alphaherpesvirus 1 [2], with Human alphaherpesvirus 1 [5], in the data set on Human alphaherpesvirus 2, in the data set on Human coronavirus 229E and in the data set on Vaccinia virus was less than 4.00 each time. The selectivity ratio in data set [1], in data set [3], in data set [4], in data set [6], in data set [7] and in [9] was greater than 8 in each case. In addition, the MCC at 72 h in data set [8] is no less than 20 µM.
As to `CCOC(=O)C1(Cc2ccccc2)CN(c2ccccc2)Cc2nnn(Cc3ccc(F)cc3)c21` (configuration not stated), the pEC50 is less than 4.00 in the data set on Human adenovirus 2; less than 4.00 with Human alphaherpesvirus 1 [2]; less than 4.00 in the data set with Human alphaherpesvirus 1 [5]; less than 4.00 in the data set on Human alphaherpesvirus 2; 5.05 in the data set with Human coronavirus 229E; less than 4.00 with Vaccinia virus. The selectivity ratio in [1], in data set [3], in data set [4], in [6], in data set [7] and in [9] was greater than 8 each time. For the same molecule, in data set [8], the MCC at 72 h was no less than 100 µM.
With `Fc1cccc(Cn2nnc3c2CCN(c2ccc(C(F)(F)F)cc2)C3)c1`, the pEC50 in the data set with Human adenovirus 2 is less than 4.00; with Human alphaherpesvirus 1 [2], less than 4.00; with Human alphaherpesvirus 1 [5], less than 4.00; in the data set with Human alphaherpesvirus 2, less than 4.00; with Human coronavirus 229E, 4.92; in the data set with Vaccinia virus, less than 4.00. Also, the selectivity ratio in data set [1], in [3], in [4], in data set [6], in [7] and in data set [9] was greater than 8 each time. The MCC at 72 h in data set [8] was determined as 100 µM.
With `CCOC(=O)C1(Cc2ccccc2)CN(c2ccccc2)Cc2nnn(Cc3cc(OC)c(OC)c(OC)c3)c21` (configuration not stated), the negative logarithm of the EC50 (pEC50) with Human adenovirus 2, with Human alphaherpesvirus 1 [2], in the data set with Human alphaherpesvirus 1 [5], with Human alphaherpesvirus 2, with Human coronavirus 229E and in the data set with Vaccinia virus was less than 4.00 in each case. The selectivity ratio in [1], in [3], in data set [4], in data set [6], in data set [7] and in [9] was greater than 8 throughout. Moreover, in [8], the MCC at 72 h is no less than 100 µM.

The values are drawn from ChEMBL document CHEMBL4265975, “Synthesis, biological evaluation and molecular modeling of a novel series of fused 1,2,3-triazoles as potential anti-coronavirus agents” (Bioorg Med Chem Lett, 2018).
